proCasp3 act – activators of human procaspase-3; actives 0.11% (n = 330,000); activation, % at 8.5 µM; recombinant procaspase-3 D3A, Ac-DEVD-pNA absorbance 405 nm; AID 463141;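 active = activation above the mean of all tested compounds plus 3 SD, cut at about 21% in these data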;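 also: 0% = DMSO alone and 100% = DMSO wells spiked with extra 5 µM PC-3 D3A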
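Technique: 405 nm absorbance of p-nitroaniline, reads at 0 and 120 min; Test system: Procaspase-3 D3A mutant; Incubation: 1 h enzyme-compound preincubation, then 2 h substrate reaction, 25 °C; Repeats: singlicate, each compound tested once; Benchmarks: low control DMSO wells, high control DMSO plus 5 µM PC-3 D3A.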
PHOSPHO1 inh – inhibitors of human PHOSPHO1 phosphatase | recombinant PHOSPHO1, absorbance phosphatase assay | Q8TCT1 | AID 1565 | actives 1.1% (n = 290,000) | inhibition, % at 13.3 µM; in the data active = inhibition above about 60%
Target sequence (Q8TCT1 whole entry, looked up): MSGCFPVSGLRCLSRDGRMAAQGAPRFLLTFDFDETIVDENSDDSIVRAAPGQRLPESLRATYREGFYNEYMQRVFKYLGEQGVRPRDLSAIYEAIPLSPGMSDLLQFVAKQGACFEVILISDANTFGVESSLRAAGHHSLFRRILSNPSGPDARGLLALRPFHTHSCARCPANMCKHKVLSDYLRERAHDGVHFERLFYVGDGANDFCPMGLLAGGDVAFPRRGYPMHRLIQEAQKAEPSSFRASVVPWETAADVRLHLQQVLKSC
IDE cell inh – inhibitors of human insulin-degrading enzyme in cells; P14735; HEK cells, FAbetaB cleavage, fluorescence polarization; inhibition, % at 5.59 µM; actives 0.41% (n = 320,000);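 active = percent inhibition above the average of all tested compounds plus 3 SD, set per screening campaign, cut at about 16% in these data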;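 also: IDE supplied by intact live HEK cells; FP after avidin binding of uncleaved biotin substrate so inhibition keeps polarization high; 0% = DMSO wells and 100% = 60 µM reference IDE inhibitor Ii1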
IDE cell activ – boosts human insulin-degrading enzyme activity in HEK cells | P14735 | FAbeta-B cleavage, fluorescence polarization; 0% vehicle, 100% cell-free pure enzyme wells | activation, % at 5.96 µM | actives 0.073% (n = 340,000);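 active = activation above the mean of all tested compounds plus 3 SD, set per screening campaign, cut at about 17% in these data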
proCasp7 act – activates human procaspase-7, counter-screen for procaspase-3 activators | P55210 | recombinant procaspase-7, Ac-DEVD-pNA absorbance 405 nm; D23A/D198A/D206A triple mutant, cannot self-cleave; scale: DMSO 0, 5 µM enzyme 100 | activation, % at 8.5 µM | actives 0.093% (n = 330,000) | AID 463210;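 active = percent activation above the screen-wide mean plus 3 SD, cut at about 25% in these data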
Target sequence (P55210 whole entry D23A/D198A/D206A): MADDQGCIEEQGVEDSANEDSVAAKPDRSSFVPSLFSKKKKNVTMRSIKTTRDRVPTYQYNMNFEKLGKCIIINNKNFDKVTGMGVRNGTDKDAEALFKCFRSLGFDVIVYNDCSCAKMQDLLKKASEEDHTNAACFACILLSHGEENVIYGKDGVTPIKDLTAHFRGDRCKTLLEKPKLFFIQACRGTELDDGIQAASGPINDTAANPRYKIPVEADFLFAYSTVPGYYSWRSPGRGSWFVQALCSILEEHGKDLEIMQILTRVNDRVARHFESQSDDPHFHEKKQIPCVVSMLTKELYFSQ
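signal = Epi-absorbance of released pNA at 405 nm, two timepoints | assay system = Uncleavable procaspase-7 mutant enzyme | reagent = Ac-DEVD-pNA substrate, 400 µM as added | times = 1 h enzyme–compound preincubation and 2 h substrate reaction, both 25 °C | benchmarks = low DMSO alone, high DMSO plus 5 µM PC-7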
UBC13 inh – blocks human UBC13 polyubiquitin chain formation; TR-FRET; inhibition, % at 20 µM; actives 0.47% (n = 330,000); AID 485273; in the data active = inhibition above about 45%, passing the limit was not always enough; inconclusive = no clear call, values can overlap the other calls
Starred values were filed as active, the others as inactive; ? = inconclusive; . = no result given. In the library only some 1.9% were active in any assay of this set; here they are far more common.

SMILES	proCasp3 act	PHOSPHO1 inh	IDE cell inh	IDE cell activ	proCasp7 act	UBC13 inh
COc1ccc(-c2nc(=S)[nH][nH]2)cc1OC	-15	40	2	-5	-17	-14
Cc1ccc(CCNC(=O)c2ccc(NC3=NC4CS(=O)(=O)CC4S3)cc2)cc1 (stereo unspecified)	15	-47	10	-4	4	2
CCN=c1scc(-c2ccco2)n1/N=C/c1ccc(O)cc1	-13	80*	4	3	13	-17
COc1ccc(C(=O)Nn2c(SCc3ccc([N+](=O)[O-])cc3)nc3ccccc3c2=O)cc1	-3	22	-4	2	0	6
COC(=O)C(NNc1ccccc1)(NC(=O)c1ccccc1F)C(F)(F)F (stereo unspecified)	1	-63	2	2	-9	4
Cc1cccc(-c2nc(S(=O)(=O)c3ccc(F)cc3)c(NCCCN3CCOCC3)o2)c1	3	28	-2	-2	12	-5
S=c1[nH]nc(-c2cccnc2)n1/N=C/C=C/c1ccccc1	-2	67*	1	5	-14	-14
CC(O)CNc1nc2ccccc2n1CC(=O)NC12CC3CC(CC(C3)C1)C2 (stereo unspecified)	6	-7	4	2	8	11
O=C(Nc1cc(S(=O)(=O)N2CCCCC2)ccc1N1CCOCC1)c1ccc(C(F)(F)F)cc1	6	.	-1	-6	6	9
O=C(CSc1nc2cc(Cl)ccc2s1)c1ccco1	-6	91*	7	-1	-3	-10
CCOc1ccc(C2C(C#N)=C(N)SC(N)=C2C#N)cc1OC	-11	1	20*	.	-9	?
CCN1CCN(CCCNC(=O)Cn2nc(C)n3nc(-c4ccccc4)cc3c2=O)CC1	0	4	2	2	-11	0
C[n+]1c2cc(N)ccc2cc2ccc(N)cc21	.	.	.	39*	.	.
OCCn1nc2c3ccccc3nc-2n(-c2ccccc2)c1=S	-25	76*	-4	3	-18	-1
Oc1ccccc1-c1cc(-c2ccco2)[nH]n1	-5	73*	-2	-4	0	-7
CCc1cc(CNC(=O)c2ccc(OC3CCN(C(C)=O)CC3)c(OC)c2)on1	6	67*	3	5	9	2
CCNC(=O)C(=O)Nc1cc2c3c(c1)CCC(=O)N3CCC2	4	65*	1	1	-3	-4
OCCCc1n[nH]c(=S)n1-c1ccccc1	0	32	2	3	-4	-6
S=C(Nc1ccc2nc(-c3ccccn3)c(-c3ccccn3)nc2c1)N1CCCCC1	.	87*	.	-3	.	-25
CCOC(=O)CN(C(=O)CSc1nnc(COc2ccc(OC)cc2)n1C)c1ccccc1	7	74*	2	-1	-4	-9
CCn1c(N2CCN(CC(=O)c3c(C)n(C)c4ccccc34)CC2)nc2c1c(=O)[nH]c(=O)n2C	-5	92*	4	3	2	3
CC(C)n1c(SCC(=O)NC2CC2)nnc1-c1ccco1	-6	66*	1	-2	2	4
CCN(CC)S(=O)(=O)c1cccc(-c2n[nH]c(=S)n2/N=C/c2ccc(OC)cc2)c1	-31	83*	1	-2	-24	-6
O=C(N=Nc1c(O)[nH]c2ccccc12)Nc1ccccc1	.	.	.	-5	.	.
CCOC(=O)C1=C(COC(=O)c2cc(S(=O)(=O)N3CCOCC3)ccc2F)NC(=O)NC1C (stereo unspecified)	.	.	.	5	.	.
SMILES	proCasp3 act	PHOSPHO1 inh	IDE cell inh	IDE cell activ	proCasp7 act	UBC13 inh
CCCn1cnc2cc(NC(=O)c3ccco3)ccc21	-1	63*	3	1	10	-1
Cc1nc(C)c(C(=O)OCC(=O)NCc2ccccc2Cl)s1	1	.	4	-4	6	12
O=c1c2ccccc2nc2c3ccccc3c(NCCN3CCOCC3)nn12	3	12	-2	.	-5	-1
Cc1cccc2cc3c(nc12)SC(=NCC1CCCO1)N(Cc1ccco1)C3 (stereo unspecified)	-8	74*	3	6	-20	1
CC(C)Oc1ccc(C(=O)Nc2ccc(N(C)C)cc2)cc1	-2	76*	7	0	2	-2
CCN(CC)c1ccc(/C=C/c2nc3ccccc3s2)cc1	-44	48	12	.	-51	-8
CCCCn1nnc(NC(=O)c2cc3ccccc3o2)n1	5	7	-3	-1	1	2
O=C(CN(C(=O)c1csnn1)c1cccc(Cl)c1)NC1CCCCC1	-5	28	-7	0	-7	3
COC(=O)c1ccccc1NC(=O)c1sc(=S)n(C)c1N	-11	90*	-1	-1	-1	3
O=[N+]([O-])c1ccc(Sc2ccccc2Cl)nc1	-14	97*	-4	4	-3	-10
C/C=C(\C)C(=O)NCCN1C2=NC[C@@H](C)N2C[C@@H]1Cc1ccc(OC)cc1	8	22	-3	-3	-3	4
COc1ccc(N2C(=O)CC(N(CCc3ccccc3)C(=O)/C=C/C(=O)O)C2=O)cc1 (stereo unspecified)	-24	64*	2	6	-28	-3
COCC(=O)N1CCC(Oc2ccc(C(=O)N(C)CCCC3CCCC3)cc2)CC1	3	38	2	2	3	3
Cc1nn(CCOc2ccccc2)c(=O)n1-c1ccccc1	-1	62*	4	7	-2	-10
C#CCOCCOCCOCCNc1nc(N2CCN(C(=O)CCCCCCCCCCNC(=O)[C@H]([C@@H](C)CC)n3cc(CCCCN=C(N)N)nn3)CC2)nc(N2CCN(C(=O)CCCCCCCCCCNC(=O)[C@H](CCCCN)n3cc(C[C@@H](C)CC)nn3)CC2)n1	-8	.	-6	.	6	122*
O=C(NC1CCCCC1)NC1CCN(C(=S)NCc2ccco2)CC1	-22	82*	-7	5	-29	-2
COc1ccc2c(CC(=O)NNC(=O)c3ccc(O)cc3)coc2c1	-1	.	4	0	8	6
O=C(CCCn1c(=S)[nH]c2cc3c(cc2c1=O)OCO3)N1CCN(c2ccc(F)cc2)CC1	3	69*	9	-7	13	14
CCN(CC)S(=O)(=O)c1cccc(NC(=O)COC(=O)CCC(=O)c2cccs2)c1	3	73*	0	6	7	8
COc1ccc(CN(CC(=O)NCc2ccccc2)C(=O)CCC(=O)Nc2ccccn2)cc1	1	52	1	3	-8	-8
Cc1cc(NS(=O)(=O)c2ccc(NC(=O)CSc3nc4ncc(Br)cc4[nH]3)cc2)nc(C)n1	-4	72*	-9	6	9	-5

Source: PubChem (several laboratories)
